Drawing on PubChem BioAssay AID652011 (Sanford-Burnham Center for Chemical Genomics, 2013), this text covers inhibition for 31 compounds.

Values joined by “and” are separate entries in the source; they are usually repeats but may differ in a detail not shown here. Identical values can stand only once.

Hypoxia-inducible factor 1-alpha (Homo sapiens), sequence (Q16665 whole entry, looked up): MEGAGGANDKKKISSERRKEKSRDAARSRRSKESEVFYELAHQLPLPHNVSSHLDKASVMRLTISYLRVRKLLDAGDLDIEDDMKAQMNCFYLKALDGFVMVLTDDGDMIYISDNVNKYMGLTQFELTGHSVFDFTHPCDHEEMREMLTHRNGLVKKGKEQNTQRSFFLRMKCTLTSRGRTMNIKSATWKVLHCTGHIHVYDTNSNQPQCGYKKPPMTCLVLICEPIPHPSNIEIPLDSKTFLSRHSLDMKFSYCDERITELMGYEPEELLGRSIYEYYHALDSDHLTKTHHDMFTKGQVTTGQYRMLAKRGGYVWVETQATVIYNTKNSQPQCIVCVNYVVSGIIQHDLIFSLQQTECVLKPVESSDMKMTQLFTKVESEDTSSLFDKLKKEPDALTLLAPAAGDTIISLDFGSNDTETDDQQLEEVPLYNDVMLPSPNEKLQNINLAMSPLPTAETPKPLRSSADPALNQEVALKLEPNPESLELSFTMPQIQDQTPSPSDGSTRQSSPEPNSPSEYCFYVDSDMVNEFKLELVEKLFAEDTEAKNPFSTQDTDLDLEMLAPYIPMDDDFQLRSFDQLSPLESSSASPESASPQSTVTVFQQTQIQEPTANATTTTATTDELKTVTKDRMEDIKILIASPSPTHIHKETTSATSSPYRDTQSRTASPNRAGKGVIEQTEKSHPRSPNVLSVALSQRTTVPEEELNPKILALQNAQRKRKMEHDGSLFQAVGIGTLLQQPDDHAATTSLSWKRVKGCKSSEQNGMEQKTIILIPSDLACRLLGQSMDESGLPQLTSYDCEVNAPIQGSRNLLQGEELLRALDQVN

The assay concerns the target Hypoxia-inducible factor 1-alpha (Homo sapiens) (UniProt Q16665). Put plainly: HIF reporter inhibition across pancreatic and renal lines – cell-based, luminescence, MIAPaCa-2, 786-0, panel, SAR follow-up (AID 652011). The note with it: MIAPaCa-2/PANC HIF reporter, luciferase luminescence, desferoxamine, overnight, HIF1a, run 2; at 99 µM (top of the series). The method in brief: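 Probe or stimulus – desferoxamine stimulus · Times – overnight compound incubation at 37 °C, 10 min reagent · Doses – compounds from 10 mM and 0.3125 mM stocks, 1% DMSO final · Technique – luminescence, One-Glo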
Broadly, the inhibition is the relative decrease from the control value, in per cent. `CNC(=O)CCc1nc(-c2ccc(C(C)C)cc2)no1`: the inhibition was -35.5%.

Regarding `CCC(C)NC(=O)CCc1nc(-c2ccc(C(C)C)cc2)no1` (stereo unspecified), the inhibition is -0.644%. The figure for `CN(C)C(=O)CCc1nc(-c2ccc(C(C)(C)C)cc2)no1` is -8.56% and -52.1%; for `CCCCc1ccc(-c2noc(CCC(=O)NC)n2)cc1` it is 9.8%. The same measure for `CCOc1ccc(-c2noc(CCC(=O)O)n2)cc1`: 70.3%; for `C=CCNC(=O)CCc1nc(-c2ccc(C(C)(C)C)cc2)no1`: 34.7%.

For `CCC(C)NC(=O)CCc1nc(-c2ccc(C(C)(C)C)cc2)no1` (stereo unspecified), the inhibition is -28.9%. Take `CNC(=O)CCc1nc(-c2ccc(F)cc2)no1`: the inhibition is -36.7%. For `CCNC(=O)CCc1nc(-c2ccccc2C)no1`, the inhibition is -28.2%. The same measure for `CC(C)(C)c1ccc(-c2noc(CCC(=O)NC3CCCC3)n2)cc1`: 81.4%; for `CCNC(=O)CCc1nc(-c2cccc(C)c2)no1`: -31.6%. The same measure for `CC(C)c1ccc(-c2noc(CCC(=O)NC(C)(C)C)n2)cc1`: 38.8%; for `O=C(CCc1nc(-c2ccccc2)no1)NC1CC1`: -23.4%; for `CCNC(=O)CCc1nc(-c2ccc(OCC)cc2)no1`: -42.2%.

As to `CNC(=O)CCc1nc(-c2ccc(OC)cc2)no1`, the inhibition is -31.5%. The same measure for `CCOc1ccc(-c2noc(CCC(=O)NC)n2)cc1`: -24%. The same measure for `CCOc1ccccc1NC(=O)CCc1nc(-c2ccc(C(C)(C)C)cc2)no1`: 60%; for `CCCCc1ccc(-c2noc(CCC(=O)NC(C)CC)n2)cc1` (stereo unspecified): 58.1%; for `CCC(C)NC(=O)CCc1nc(-c2ccccc2)no1` (stereo unspecified): -19.7%. Regarding `CNC(=O)CCc1nc(-c2ccc(C)cc2)no1`, the inhibition was 20.3%. For the compound `CCNC(=O)CCc1nc(-c2cccc(OC)c2)no1`, the inhibition was -31.4%. `CNC(=O)CCc1nc(-c2ccccc2)no1`: the inhibition was -20.8% and 17.9%. For the compound `CC(C)(C)NC(=O)CCc1nc(-c2ccc(C(C)(C)C)cc2)no1`, the inhibition came to 96.7%. The same measure for `CC(C)(C)c1ccc(-c2noc(CCC(=O)O)n2)cc1`: 94.9%. On to `CCc1ccc(-c2noc(CCC(=O)NC)n2)cc1`, for which the inhibition is -34.1%. Consider `CCNC(=O)CCc1nc(-c2ccccc2)no1`, for which the inhibition was -23.4%. Turning to `CCNC(=O)CCc1nc(-c2c(Cl)cccc2Cl)no1`, the inhibition came to 28.8%.

Regarding `CC(C)(C)c1ccc(-c2noc(CCC(=O)NC3CC3)n2)cc1`, the inhibition is -29.7%. The same measure for `CCN(CC)C(=O)CCc1nc(-c2ccc(C(C)(C)C)cc2)no1`: 27.4% and 77.3%; for `CCCCc1ccc(-c2noc(CCC(=O)NC3CC3)n2)cc1`: 36%; for `CC(C)(C)c1ccc(-c2noc(CCC(=O)NCC3CCCO3)n2)cc1` (stereo unspecified): 8.05%.
